{"data": "Results gathered from unrelated publications", "Tumor necrosis factor receptor superfamily member 9": "Tumor necrosis factor receptor superfamily member 9 (Homo sapiens, UniProt Q07011)", "IDE": "Insulin-degrading enzyme (IDE, Homo sapiens, UniProt P14735)", "CSF1R": "Macrophage colony-stimulating factor 1 receptor (CSF1R, Homo sapiens, UniProt P07333)", "note": "Protocols differ between the studies behind these lines."}
{"Compound": "CCCC[C@@H]1NC(=O)[C@H](Cc2ccc(O)cc2)NC(=O)[C@@H]2CCCN2C(=O)[C@H](CC(=O)O)NC(=O)[C@H](C)NC(=O)[C@H](Cc2ccccc2)NC(=O)[C@@H]2CSCCC(=O)N3CN(CN(C3)C(=O)CCSC[C@@H](C(=O)N[C@@H](C)C(N)=O)NC1=O)C(=O)CCSC[C@H](NC(C)=O)C(=O)N[C@@H](CC(C)(C)C)C(=O)N1CCC[C@H]1C(=O)N[C@@H](CCCCNC(=O)CCc1cn(CC(=O)N[C@H]3CSCCC(=O)N4CN5CN(C4)C(=O)CCSC[C@H](NC(=O)[C@@H](CC(=O)O)NC(=O)[C@H](Cc4cccc6ccccc46)NC(=O)[C@@H]4CCCN4C3=O)C(=O)N[C@@H](CCSC)C(=O)N[C@@H](CCCCNC(=N)N)C(=O)N[C@@H](CC(=O)O)C(=O)N[C@@H](Cc3c[nH]c4ccccc34)C(=O)N[C@@H](CO)C(=O)N[C@@H]([C@@H](C)O)C(=O)N3CCC[C@H]3C(=O)N3C[C@H](O)C[C@H]3C(=O)N[C@@H](Cc3c[nH]c4ccccc34)C(=O)N[C@H](C(N)=O)CSCCC5=O)nn1)C(=O)N[C@H](C)C(=O)N1CCC[C@H]1C(=O)N[C@@H](Cc1ccc(O)cc1)C(=O)N2", "target": "Tumor necrosis factor receptor superfamily member 9", "test": "binding, SPR", "measurement": "Kd", "value": "12 nM"}
{"Compound": "COC(=O)[C@H](Cc1c[nH]cn1)NC(=O)CN(CC(=O)O)Cc1ccc2ccccc2c1", "target": "IDE", "test": "enzyme activity, inhibitor, fluorescence", "measurement": "IC50", "value": "1200 nM"}
{"Compound": "Cc1ccc(C)c(OCCCC(C)(C)C(=O)O)c1", "target": "Peroxisome proliferator-activated receptor alpha (PPARA, Homo sapiens, UniProt Q07869)", "test": "reporter gene, agonist, luciferase", "measurement": "EC50", "value": "58000 nM"}
{"Compound": "COC(=O)[C@H](Cc1c[nH]cn1)NC(=O)CN(CC(=O)NO)Cc1ccccc1", "target": "IDE", "test": "enzyme activity, inhibitor, fluorescence", "measurement": "IC50", "value": "3200 nM"}
{"Compound": "Cc1cc2nc3c(=O)[nH]c(=O)nc-3n(C[C@H](O)[C@H](O)[C@H](O)COP(=O)(O)OP(=O)(O)OC[C@H]3O[C@@H](n4cnc5c(N)ncnc54)[C@H](O)[C@@H]3O)c2cc1C", "target": "Heterogeneous nuclear ribonucleoprotein H3 (Homo sapiens, UniProt P31942)", "test": "binding", "conditions": "lysate", "measurement": "Kd", "value": "19 nM"}
{"Compound": "CNC(=O)c1cc2c(Oc3ccc(NC(=O)C4(C(=O)Nc5ccc(F)cc5)CC4)cc3)ccnc2cc1OC", "target": "CSF1R", "test": "enzyme activity, inhibitor, radiometric", "measurement": "IC50", "value": "11 nM"}
{"Compound": "Cc1cnc(-c2ccc(-c3ccc(NC(=O)Nc4c(F)cc(F)cc4F)cc3F)c3c2C(=O)NC3)[nH]1", "target": "Serine/threonine-protein kinase 4 (STK4, Homo sapiens, UniProt Q13043)", "test": "binding, competition with immobilised ligand", "measurement": "Kd", "value": "1.3 nM"}
{"Compound": "CC(C)COC(=O)[C@H](Cc1cnc[nH]1)NC(=O)CN(CC(=O)O)Cc1ccccc1", "target": "IDE", "test": "enzyme activity, inhibitor, fluorescence", "measurement": "IC50", "value": "600 nM"}
{"Compound": "Nc1nc2c(ncn2[C@@H]2O[C@H](COP(=O)(O)OP(=O)(O)OP(=O)(O)OC[C@H]3O[C@@H](n4cnc5c(=O)[nH]c(N)nc54)[C@H](O)[C@@H]3O)[C@@H](O)[C@H]2O)c(=O)[nH]1", "target": "Gem-associated protein 5 (Homo sapiens, UniProt Q8TEQ6)", "test": "binding, ITC", "measurement": "Kd", "value": "140000 nM"}
{"Compound": "Cc1cc(Nc2cc3ncccc3c(N[C@@H]3C[C@H]4CC[C@@H](C3)N4CCC#N)n2)n[nH]1", "target": "CSF1R", "test": "binding, competition with immobilised ligand", "measurement": "Kd", "value": "1100 nM"}
{"Compound": "CCCC[C@@H]1NC(=O)[C@H](Cc2ccc(O)cc2)NC(=O)[C@@H]2CCCN2C(=O)[C@H](CC(=O)O)NC(=O)[C@H](C)NC(=O)[C@H](Cc2ccccc2)NC(=O)[C@@H]2CSCCC(=O)N3CN(CN(C3)C(=O)CCSC[C@@H](C(=O)N[C@@H](CNC(=O)Cn3cc(CCC(=O)NCCC(=O)N(C)CC(=O)N(C)CC(=O)N(C)CC(=O)N(C)CC(=O)N(C)CC(=O)N(C)CC(=O)N(C)CC(=O)N(C)CC(=O)N(C)CC(=O)N(C)CC(=O)N[C@H]4CSCCC(=O)N5CN6CN(C5)C(=O)CCSC[C@H](NC(=O)[C@@H](CC(=O)O)NC(=O)[C@H](Cc5cccc7ccccc57)NC(=O)[C@@H]5CCCN5C4=O)C(=O)N[C@@H](CCSC)C(=O)N[C@@H](CCCCNC(=N)N)C(=O)N[C@@H](CC(=O)O)C(=O)N[C@@H](Cc4c[nH]c5ccccc45)C(=O)N[C@@H](CO)C(=O)N[C@@H]([C@@H](C)O)C(=O)N4CCC[C@H]4C(=O)N4C[C@H](O)C[C@H]4C(=O)N[C@@H](Cc4c[nH]c5ccccc45)C(=O)N[C@H](C(N)=O)CSCCC6=O)nn3)C(N)=O)NC1=O)C(=O)CCSC[C@H](NC(C)=O)C(=O)N[C@@H](CC(C)(C)C)C(=O)N1CCC[C@H]1C(=O)N[C@@H](CCC(=O)O)C(=O)N[C@H](C)C(=O)N1CCC[C@H]1C(=O)N[C@@H](Cc1ccc(O)cc1)C(=O)N2", "target": "Tumor necrosis factor receptor superfamily member 9", "test": "binding, SPR", "measurement": "Kd", "value": "4.9 nM"}
{"Compound": "c1cncc(-c2cccc(Nc3nccc(NC4CCCCC4)n3)c2)c1", "target": "CSF1R", "test": "binding, competition with immobilised ligand", "measurement": "Kd", "value": "590 nM"}
